Legend:
Assay type in all cases: ADME, organism-based
[1] = test system: Plasma; assay: Plasma concentration in Harlan C57BL/6 mouse at 5 to 20 mg/kg, sc after 6 to 8 hrs by LC/MS/MS analysis; parameters: route subcutaneous; details: in vivo
Method in brief: (§1)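 Harlan mice were given a single subcutaneous dose at 5, 10 or 20 mg/kg. Blood was sampled at multiple time points over about 8 h, and each sample was used for both total circulating WBC count and plasma drug level. Counts and concentrations were plotted against time for each dose.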

[2] = Plasma concentration in Harlan C57BL/6 mouse at 20 mg/kg, sc after 1 hr by LC/MS/MS analysis; parameters: dose 20 mg/kg, route subcutaneous; method in brief: as §1
[3] = Plasma concentration in Harlan C57BL/6 mouse at 5 mg/kg, sc after 1 hr by LC/MS/MS analysis; parameters: dose 5 mg/kg, route subcutaneous; method in brief: as §1

Cp [1]: 0.087 µg/mL
concentration at 1 h [2]: 1.54 µg/mL
concentration at 1 h [3]: 0.725 µg/mL
Structure (SMILES): NCCCCN(C[C@H]1Cc2ccccc2CN1)[C@H]1CCCc2cccnc21
